According to ChEMBL document CHEMBL1141565, “Discovery of disubstituted cyclohexanes as a new class of CC chemokine receptor 2 antagonists” (J Med Chem, 2008):

How the values were obtained:
[1] = molecular target: T1, C-C chemokine receptor type 3 (Homo sapiens) (UniProt P51677); assay: Binding affinity for human CCR3 at 10 uM
T1 sequence (whole entry): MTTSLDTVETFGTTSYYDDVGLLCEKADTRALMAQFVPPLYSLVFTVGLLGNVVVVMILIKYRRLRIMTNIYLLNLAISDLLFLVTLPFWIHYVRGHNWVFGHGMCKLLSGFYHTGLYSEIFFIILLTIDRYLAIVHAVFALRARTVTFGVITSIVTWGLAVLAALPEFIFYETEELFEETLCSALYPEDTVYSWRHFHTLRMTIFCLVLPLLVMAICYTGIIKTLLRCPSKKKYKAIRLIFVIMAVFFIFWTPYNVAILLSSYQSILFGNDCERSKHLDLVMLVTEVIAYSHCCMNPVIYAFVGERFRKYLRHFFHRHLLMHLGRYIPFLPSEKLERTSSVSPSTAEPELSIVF

[2] = molecular target: T2, C-C chemokine receptor type 2 (Homo sapiens, UniProt P41597); assay: Displacement of radiolabeled MCP1 from human CCR2 in PBMCs
In short: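 Competitive binding: test compound displaces radiolabeled MCP-1 from CCR2 on peripheral blood mononuclear cells. IC50 is given as mean ± SD when n = 2 and mean ± SEM when n > 2, with n the number of determinations.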

[3] = molecular target: T2, C-C chemokine receptor type 2; assay: Antagonist activity at human CCR2 in PBMCs assessed as inhibition of MCP1-induced calcium flux; format: functional
Homo sapiens = species on record: Homo sapiens; assay: Selectivity for human CCR2 over human CCR3
[4] = Ratio of IC50 for wild type CCR2 to IC50 for CCR2 T292A mutant
[5] = molecular target: C-C chemokine receptor type 2 (Homo sapiens, UniProt P41597, E291A); assay: Binding affinity to CCR2 E291A mutant
[6] = molecular target: T2, C-C chemokine receptor type 2; assay: Binding affinity to wild type CCR2
[7] = Ratio of IC50 for wild type CCR2 to IC50 for CCR2 E291A mutant
[8] = molecular target: C-C chemokine receptor type 2 (Homo sapiens, UniProt P41597, T292A); assay: Binding affinity to CCR2 T292A mutant
Chain of C-C chemokine receptor type 2 (Homo sapiens, UniProt P41597, T292A) (P41597 whole entry T292A): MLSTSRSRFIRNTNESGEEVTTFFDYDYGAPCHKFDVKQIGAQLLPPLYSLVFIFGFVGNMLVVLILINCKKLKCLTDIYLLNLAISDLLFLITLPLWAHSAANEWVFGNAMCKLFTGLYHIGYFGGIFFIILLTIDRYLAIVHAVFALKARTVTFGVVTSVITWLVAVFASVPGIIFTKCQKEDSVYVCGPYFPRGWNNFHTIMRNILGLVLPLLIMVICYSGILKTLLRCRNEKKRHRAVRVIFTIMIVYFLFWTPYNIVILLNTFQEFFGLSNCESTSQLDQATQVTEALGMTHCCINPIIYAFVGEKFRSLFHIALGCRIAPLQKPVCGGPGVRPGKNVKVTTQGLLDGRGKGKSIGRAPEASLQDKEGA

Chain of C-C chemokine receptor type 2 (Homo sapiens, UniProt P41597, E291A) (P41597 whole entry E291A): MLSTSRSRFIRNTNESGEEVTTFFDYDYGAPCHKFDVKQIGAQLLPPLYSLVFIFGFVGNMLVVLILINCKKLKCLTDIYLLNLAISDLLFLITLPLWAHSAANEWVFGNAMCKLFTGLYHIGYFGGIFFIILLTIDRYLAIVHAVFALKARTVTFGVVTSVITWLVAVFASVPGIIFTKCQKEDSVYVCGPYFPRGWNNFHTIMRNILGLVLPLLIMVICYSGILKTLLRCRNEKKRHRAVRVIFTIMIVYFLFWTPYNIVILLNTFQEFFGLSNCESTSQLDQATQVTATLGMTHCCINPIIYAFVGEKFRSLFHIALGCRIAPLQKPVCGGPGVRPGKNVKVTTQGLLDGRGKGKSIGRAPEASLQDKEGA
T2 sequence (P41597 whole entry): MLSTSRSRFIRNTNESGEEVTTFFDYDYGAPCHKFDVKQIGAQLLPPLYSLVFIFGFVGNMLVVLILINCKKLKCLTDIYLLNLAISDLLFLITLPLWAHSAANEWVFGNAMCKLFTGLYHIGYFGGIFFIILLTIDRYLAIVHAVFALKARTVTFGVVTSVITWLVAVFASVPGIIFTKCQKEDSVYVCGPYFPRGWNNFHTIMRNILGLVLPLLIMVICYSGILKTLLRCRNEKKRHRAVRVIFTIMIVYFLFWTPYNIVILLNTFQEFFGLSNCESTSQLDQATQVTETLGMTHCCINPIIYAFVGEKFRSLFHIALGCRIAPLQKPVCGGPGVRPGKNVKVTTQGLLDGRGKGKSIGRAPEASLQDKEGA

Row | SMILES | inhibition [1] | IC50 [2] | other results
1 | O=C(CNC(=O)c1cccc(C(F)(F)F)c1)N[C@H]1CCCC[C@@H]1NCc1ccc(Cl)cc1 (racemic) | 50% | 970 nM | –
2 | O=C(CNC(=O)c1cccc(C(F)(F)F)c1)N[C@H]1CCCC[C@@H]1NCc1ccc(Cl)cc1Cl (racemic) | – | 7860 nM | –
3 | Cc1ccc(CN2CC[C@@H](NC(=O)CNC(=O)c3cccc(C(F)(F)F)c3)C2)c(C)c1 | – | – | Ratio IC50 [4]: 30
4 | Cc1cc(C)c(CN[C@H]2CCCC[C@@H]2NC(=O)CNC(=O)c2cccc(C(F)(F)F)c2)c(C)c1 (racemic) | – | 1190 nM | –
5 | O=C(CNC(=O)c1cccc(C(F)(F)F)c1)N[C@H]1CCCC[C@H]1NCc1ccc(Cl)cc1 (racemic) | 24% | 790 nM | IC50 [5]: 2120 nM; IC50 [6]: 268 nM; Ratio IC50 [7]: 7.9; Selectivity ratio (Homo sapiens): 20
6 | Cc1ccc(CN[C@@H]2CCCC[C@@H]2NC(=O)CNC(=O)c2cccc(C(F)(F)F)c2)c(C)c1 (racemic) | 54% | 2170 nM | –
7 | Cc1ccc(C(=O)N[C@@H]2CCCC[C@@H]2NC(=O)CNC(=O)c2cccc(C(F)(F)F)c2)c(C)c1 (racemic) | – | 4130 nM | IC50 [5]: 7850 nM; IC50 [6]: 4130 nM; Ratio IC50 [7]: 1.9
8 | O=C(CNC(=O)c1cccc(C(F)(F)F)c1)N[C@H]1CCCC[C@@H]1NC(=O)c1ccc(Cl)cc1 (racemic) | – | 12000 nM | –
9 | Cc1ccc(CN(C)[C@H]2CCCC[C@@H]2NC(=O)CNC(=O)c2cccc(C(F)(F)F)c2)c(C)c1 (racemic) | – | 3010 nM | –

The remaining molecules from weak to strong by IC50 [2], led by results:

Row | inhibition [1] | IC50 [2] | SMILES | other results
10 | 57% | 550 nM | Cc1ccc(C(=O)N[C@@H]2CCCC[C@@H]2NC(=O)CNC(=O)c2cccc(C(F)(F)F)c2)cc1 (racemic) | –
11 | 54% | 540 nM | Cc1ccc(CN[C@H]2CCCC[C@@H]2NC(=O)CNC(=O)c2cccc(C(F)(F)F)c2)c(C)c1 | –
12 | 50% | 530 nM | O=C(CNC(=O)c1cccc(C(F)(F)F)c1)N[C@H]1CCCC[C@H]1NCc1ccc(OC(F)(F)F)cc1 (racemic) | Selectivity ratio (Homo sapiens): 20
13 | 47% | 400 nM | O=C(CNC(=O)c1cccc(C(F)(F)F)c1)N[C@H]1CCCC[C@H]1NCc1ccc(C(F)(F)F)cc1 (racemic) | Selectivity ratio (Homo sapiens): 20
14 | 55% | 360 nM | CC(C)c1ccc(CN[C@@H]2CCCC[C@@H]2NC(=O)CNC(=O)c2cccc(C(F)(F)F)c2)cc1 (racemic) | Selectivity ratio (Homo sapiens): 20
15 | 3% | 87 nM | CS(=O)(=O)c1ccc(C(=O)N[C@@H]2CCCC[C@@H]2NC(=O)CNC(=O)c2cccc(C(F)(F)F)c2)cc1 (racemic) | –
16 | 31% | 64 nM | CSc1ccc(C(=O)N[C@@H]2CCCC[C@@H]2NC(=O)CNC(=O)c2cccc(C(F)(F)F)c2)cc1 (racemic) | IC50 [3]: 215 nM
17 | 27% | 37 nM | O=C(CNC(=O)c1cccc(C(F)(F)F)c1)N[C@H]1CCCC[C@H]1NC(=O)c1ccc(I)cc1 | IC50 [3]: 30 nM
18 | 6% | 23 nM | Nc1ccc(C(F)(F)F)cc1C(=O)NCC(=O)N[C@H]1CCCC[C@H]1NC(=O)c1ccc(S(N)(=O)=O)cc1 (racemic) | IC50 [3]: 4.8 nM
19 | 39% | 21 nM | NS(=O)(=O)c1ccc(C(=O)N[C@@H]2CCCC[C@@H]2NC(=O)CNC(=O)c2cccc(C(F)(F)F)c2)cc1 (racemic) | IC50 [3]: 42 nM
20 | 10% | 9 nM | NS(=O)(=O)c1ccc(C(=O)N[C@@H]2CCCC[C@@H]2NC(=O)CNC(=O)c2cc(C(F)(F)F)ccc2NC(=O)C2CCCCC2)cc1 (racemic) | IC50 [3]: 3.7 nM
21 | 37% | 5.1 nM | CSc1ccc(C(=O)N[C@@H]2CCCC[C@@H]2NC(=O)CNC(=O)c2cc(C(F)(F)F)ccc2NC(=O)NC(C)C)cc1 | IC50 [5]: 3.7 nM; Ratio IC50 [4]: 40.5; IC50 [8]: 304 nM; IC50 [6]: 7.5 nM; Ratio IC50 [7]: 0.5; IC50 [3]: 18 nM
